Test results published in ChEMBL document CHEMBL4321800, “Synthesis, Identification, and Structure-Activity Relationship Analysis of GATA4 and NKX2-5 Protein-Protein Interaction Modulators” (J Med Chem, 2019).

Columns and labels:
Type in all cases: cell-based
[1] = molecular target: GATA4/NKX2-5 (Mus musculus) (UniProt Q08369+P42582); test: Modulation of mouse GATA4/mouse NKX2-5 protein-protein interaction expressed in Chlorocebus aethiops COS1 cells harboring 3xHA reporter gene assessed as transcriptional synergy at 10 uM after 24 hrs by luciferase reporter gene assay relative to control
How it was run: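 COS-1 cells seeded 14 000/well, grown overnight, then transfected for 6 h in serum- and antibiotic-free medium with pGL3-3xHA reporter (three NKX2-5 sites, 100 ng/well) plus pMT2-GATA4 and pMT2-NKX2-5 (total 50 ng/well), Fugene 6 at 1:3 DNA/reagent. Compound or 0.1% DMSO vehicle for 24 h, then luminescence read. Triplicates, Grubbs outliers removed, expressed as % of control.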

COS-1 = test: Induction of necrosis in Chlorocebus aethiops COS1 cells assessed as LDH release at 1 to 30 uM after 24 hrs by LDH assay relative to control; settings: cos-1, 24 h
How it was run: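 COS-1 cells in DMEM with 10% FBS at 37 °C, 5% CO₂, plated 10 000/well and exposed next day to 1–30 μM for 24 h. Medium samples mixed with NAD, iodonitrotetrazolium, lactate and phenazine methosulfate in 0.2 M Tris-HCl pH 8.2, 30 min at room temperature. Stopped with acetic acid, A490 read and normalized to maximal and spontaneous release.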

[2] = molecular target: Homeobox protein Nkx-2.5 (Mus musculus) (UniProt P42582); test: Modulation of mouse NKX2-5 expressed in Chlorocebus aethiops COS1 cells harboring 3xHA reporter gene assessed as protein-induced transcriptional activity at 10 uM after 24 hrs by luciferase reporter gene assay relative to control
Chain of Homeobox protein Nkx-2.5 (Mus musculus) (P42582 whole entry): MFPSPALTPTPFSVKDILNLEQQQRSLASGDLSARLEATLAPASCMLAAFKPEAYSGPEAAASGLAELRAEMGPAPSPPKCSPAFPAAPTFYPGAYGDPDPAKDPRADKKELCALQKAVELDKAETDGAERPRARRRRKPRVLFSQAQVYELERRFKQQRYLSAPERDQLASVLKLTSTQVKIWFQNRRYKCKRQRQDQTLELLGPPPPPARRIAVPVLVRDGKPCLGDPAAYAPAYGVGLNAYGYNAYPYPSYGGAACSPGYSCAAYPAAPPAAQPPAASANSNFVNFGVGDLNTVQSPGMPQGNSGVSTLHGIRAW
How it was run: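 COS-1 cells seeded 14 000/well and grown overnight. Transfection for 6 h in serum- and antibiotic-free medium with pGL3-3xHA reporter (100 ng/well) and pMT2-NKX2-5 (25 ng/well), Fugene 6 1:3. Compound or 0.1% DMSO vehicle for 24 h, then luciferase luminescence. Triplicate wells with Grubbs outlier removal, % of control.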

[3] = molecular target: Transcription factor GATA-4 (Mus musculus) (UniProt Q08369); test: Modulation of mouse GATA4 expressed in Chlorocebus aethiops COS1 cells harboring NP-112 reporter gene assessed as BNP promoter-driven transcriptional activity at 10 uM after 24 hrs by luciferase reporter gene assay relative to control
Chain of Transcription factor GATA-4 (Mus musculus) (Q08369 whole entry): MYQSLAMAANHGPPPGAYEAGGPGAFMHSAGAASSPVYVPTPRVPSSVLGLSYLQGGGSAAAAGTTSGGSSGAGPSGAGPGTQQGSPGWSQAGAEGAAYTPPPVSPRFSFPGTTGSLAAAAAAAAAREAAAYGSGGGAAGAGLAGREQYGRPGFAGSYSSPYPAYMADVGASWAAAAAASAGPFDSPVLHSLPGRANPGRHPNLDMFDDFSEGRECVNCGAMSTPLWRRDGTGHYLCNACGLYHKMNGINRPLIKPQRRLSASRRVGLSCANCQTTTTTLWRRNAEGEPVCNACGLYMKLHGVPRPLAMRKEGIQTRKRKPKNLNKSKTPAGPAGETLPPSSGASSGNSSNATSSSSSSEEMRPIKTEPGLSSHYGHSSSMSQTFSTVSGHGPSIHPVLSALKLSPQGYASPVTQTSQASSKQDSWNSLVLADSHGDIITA
How it was run: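 GATA reporter assay: COS-1 cells (14 000/well, overnight) transfected 6 h serum/antibiotic-free with NP-112 reporter (tandem GATA sites plus rat BNP minimal promoter, 100 ng/well) and pMT2-GATA4 (25 ng/well), Fugene 6 1:3. Treated 24 h with compound or 0.1% DMSO. Luminescence read; triplicates, Grubbs outliers removed, % of control.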

Activity [1] | SMILES | also measured
68% | CCN(CC)c1ccc(NC(=O)c2c(C(F)(F)F)nn(C)c2Oc2ccccc2)cc1 | 
66% | CCN(CC)c1ccc(N(Cc2ccccc2)C(=O)c2c(-c3ccccc3)noc2C)cc1 | 
100% | CCN(CC)c1ccc(/N=C/c2c(-c3ccccc3)noc2C)cc1 | 
 | CC[N+](O)(CC)c1ccc(NC(=O)c2c(-c3ccccc3)noc2C)cc1.O=C([O-])c1cccc(Cl)c1 | Activity (COS-1): < 8%
85% | CCN(CC)c1ccc(CN(C(=O)Nc2ccc(C#N)cc2)c2c(-c3ccccc3)noc2C)cc1 | 
100% | CCN(CC)c1ccc(NC(=O)c2c(-c3ccccn3)noc2C)cc1 | 
87% | CCN(CC)c1ccc(NC(=O)c2c(-c3ccccc3)nnc3ccccc23)cc1 | 
92% | COC(=O)c1ccc(NC(=O)c2c(-c3ccccc3)noc2C)cc1 | 
100% | CCN(CC)c1ccc(NCc2c(-c3ccccc3)noc2C)cc1 | 
110% | CCN(CC)c1ccc(NC(=O)c2c(SC)nsc2SC)cc1 | 
110% | CCN(CC)c1ccc(NC(=O)C2CCCC2)cc1 | 
80% | CCN(CC)c1ccc(N(Cc2c(-c3ccccc3)noc2C)C(C)=O)cc1 | 
84% | CCN(CC)c1ccc(NC(=O)c2c(-c3ccccc3)nnn2C)cc1 | 
98% | Cc1onc(-c2ccccc2)c1C(=O)Nc1ccc(C(=O)O)cc1 | 
87% | CCC(O)c1ccc(OCc2c(-c3ccccc3)noc2C)cc1 (racemic) | 
76% | CCC(=O)c1ccc(OCc2c(-c3ccccc3)noc2C)cc1 | Activity [2]: 80%; Activity [3]: 78%
100% | Cc1onc(-c2cccc([N+](=O)[O-])c2)c1C(=O)Nc1ccc(N(C)C)cc1 | 
110% | CCCOC(=O)c1ccc(OCc2c(-c3ccccc3)noc2C)cc1 | 
91% | CCN(CC)c1ccc(N(C)C(=S)c2c(-c3ccccc3)noc2C)cc1 | 
 | CN(C)c1ccc(NCc2c[nH]nc2-c2ccc(F)cc2)cc1 | Activity (COS-1): < 8%
110% | CCN(CC)c1ccc(NC(=O)c2c(-c3ccoc3)noc2C)cc1 | Activity [2]: 110%; Activity [3]: 99%

Activity [1] | SMILES | also measured
99% | CCN(CC)c1ccc(NC(=S)c2c(-c3ccccc3)noc2C)cc1 | 
100% | Cc1onc(-c2ccccc2)c1COc1ccc(C(=O)OCc2ccoc2)cc1 | 
91% | CCN(CC)c1ccc(CNc2c(-c3ccccc3)noc2C)cc1 | Activity [2]: 89%; Activity [3]: 77%; Activity (COS-1): < 8%
100% | CCN(CC)c1ccc(NC(=O)c2c(-c3coc(C)n3)noc2C)cc1 | Activity [2]: 86%; Activity [3]: 110%
83% | CC[N+](C)(c1ccc(NC(=O)c2c(-c3ccccc3)noc2C)cc1)C(C)C (configuration not stated) | 
70% | CCN(CC)c1ccc(NC(=O)c2c(-c3ccc(Br)cc3)noc2C)cc1 | 
110% | Cc1onc(-c2ccccc2)c1C(=O)Nc1ccc(-c2ccccc2)cc1 | Activity [2]: 97%; Activity [3]: 110%
67% | CCN(CCO)c1ccc(NC(=O)c2c(-c3ccccc3)noc2C)cc1 | 
79% | CCN(CC)c1ccc(N(CCF)C(=O)c2c(-c3ccccc3)noc2C)cc1 | 
93% | Cc1cc(NC(=O)c2c(-c3ccccc3)noc2C)ccc1C(C)C | 
99% | Cc1onc(-c2ccccc2)c1COc1ccc(C(=O)OCC(C)C)cc1 | 
92% | CCN(CC)C(=O)c1ccc(OCc2c(-c3ccccc3)noc2C)cc1 | 
99% | Cc1onc(-c2ccccc2)c1C(=O)Nc1ccc(N(C)C)cc1 | 
78% | CCN(CC)c1ccc(NC(=O)c2c(C)nc3ccccn23)cc1 | Activity [2]: 86%; Activity [3]: 94%
100% | CCN(CC)c1ccc(NC(=O)c2ccoc2CCc2cccs2)cc1 | 
 | Cc1onc(-c2ccccc2)c1C(=O)Nc1ccc(OCc2ccccc2)cc1 | Activity (COS-1): < 8%
120% | CCN(CC)c1ccc(NC(=O)c2ncoc2-c2ccco2)cc1 | 
84% | CCN(CC)c1ccc(NC(=O)c2c(-c3ccccc3[N+](=O)[O-])noc2C)cc1 | 
 | COc1ccc(-c2cc(N)nn2C(=O)c2c(-c3ccccc3)noc2C)cc1 | Activity (COS-1): < 8%
110% | Cc1onc(-c2ccccc2)c1C(=O)Nc1nc(C(C)(C)C)cs1 | Activity [2]: 96%; Activity [3]: 110%
110% | CCN(CC)c1ccc(NC(=O)c2c(-c3c(Cl)cccc3Cl)noc2C)cc1 | 

Activity [1] | SMILES | also measured
97% | Cc1onc(-c2ccccc2)c1C(=O)Nc1ccc(OCCN2CCOCC2)cc1 | 
110% | CCN(CC)c1ccc(NC(=O)c2c[nH]nc2-n2cnnn2)cc1 | 
85% | Cc1onc(-c2ccccc2)c1COc1ccc([N+](=O)[O-])cc1 | 
100% | CCN(CC)c1ccc(NC(=O)c2c(-c3ccc(C)s3)noc2C)cc1 | Activity [2]: 88%; Activity [3]: 92%
52% | Cc1onc(-c2ccccc2)c1COc1ccc(C(=O)OCCCC#N)cc1 | Activity [2]: 52%; Activity [3]: 71%
62% | CCN(CC)c1ccc(NC(=O)c2cnn(C)c2-c2ccccc2)cc1 | 
100% | CCN(CC)c1ccc(NC(=O)c2c(-c3ccc([N+](=O)[O-])cc3)noc2C)cc1 | 
79% | CCN(CC)c1ccc(NC(=O)c2c(-n3cccc3)sc(C)c2C)cc1 | Activity [2]: 90%; Activity [3]: 66%
84% | CCN(CC)c1ccc(NC(=O)c2ccnc(C(F)(F)F)c2)cc1 | 
85% | CCN(CC)c1ccc(NC(=O)c2cc(-c3ccc(Br)cc3)oc2C(F)(F)F)cc1 | 
 | CCN(CC)c1ccc(/C=N/c2c(-c3ccccc3)noc2C)c(O)c1 | Activity (COS-1): < 8%
100% | CCN(CC)c1ccc(NC(=O)c2c(-c3cc(C)on3)noc2C)cc1 | Activity [2]: 87%; Activity [3]: 100%
96% | CCN(CC)c1ccc(/C=N/c2c(-c3ccccc3)noc2C)cc1 | 
82% | CCN(CC)c1ccc(CN(C)c2c(-c3ccccc3)noc2C)cc1 | 
100% | Cc1onc(-c2ccccc2)c1COc1ccc(C(=O)N(C)CCCO)cc1 | 
 | CCCn1nnc(-c2ccccc2)c1C(=O)Nc1ccc(N(CC)CC)cc1 | Activity (COS-1): < 8%
66% | CCN(CC)c1ccc(NC(=O)c2c(-c3c(Cl)ccc([N+](=O)[O-])c3Cl)noc2C)cc1 | 
85% | CCN(CC)c1ccc(NC(=O)c2cc(C)sc2-c2cc(C)on2)cc1 | Activity [2]: 96%; Activity [3]: 97%
 | CCN(CC)c1ccc(NC(=O)c2ccnn2-c2ccccc2)cc1 | Activity (COS-1): < 8%
86% | CCN(CC)c1ccc(/N=C(\SC)c2c(-c3ccccc3)noc2C)cc1 | 
91% | CCN(CC)c1ccc(NC(=O)c2c(-c3ccccc3)nnn2CCOC)cc1 | 

Activity [1] | SMILES | also measured
75% | CCN(c1ccc(NC(=O)c2c(-c3ccccc3)noc2C)cc1[N+](=O)[O-])C(C)C | 
69% | CCN(CC)c1ccc(NC(=O)c2c(-c3ccccc3)noc2C)cc1Cl | 
90% | Cc1onc(-c2ccccc2)c1C(=O)Nc1ccc(C(=O)OCC#N)cc1 | 
110% | CCN(CC)c1ccc(NC(=O)c2c(-c3ccc(-c4ccc(F)cc4)cc3)noc2C)cc1 | 
84% | C#Cc1ccc(NC(=O)c2c(-c3ccccc3)noc2C)cc1 | 
110% | CCN(CC)c1ccc(NC(=O)c2ccsc2)cc1 | 
110% | CCN(CC)c1ccc(NC(=O)c2ncoc2-c2ccccc2)cc1 | 
98% | CCN(CC)c1ccc(NS(=O)(=O)c2c(-c3ccccc3)noc2C)cc1 | 
110% | Cc1onc(-c2ccccc2)c1C(=O)Nc1ccc(C(=O)OCCN(C)C)cc1 | 
79% | Cc1onc(-c2ccccc2)c1C(=O)Nc1ccc2c(c1)C(=O)CC2 | 
97% | CCN(CC)c1ccc(N(C)C(=O)c2c(-c3ccccc3)noc2C)cc1 | Activity [2]: 100%; Activity [3]: 99%
78% | CCN(CC)c1ccc(NC(=O)c2nnn(C)c2-c2ccccc2)cc1 | 
94% | CCN(CC)c1ccc(C(=O)Nc2c(-c3ccccc3)noc2C)cc1 | 
88% | CCN(CC)c1ccc(NC(=O)c2c(-c3ccccc3Cl)noc2C)cc1 | Activity [2]: 97%; Activity [3]: 110%
110% | CCN(CC)c1ccc(/N=C(\SCCF)c2c(-c3ccccc3)noc2C)cc1 | 
89% | CCN(CC)c1ccc(NC(=O)c2c(-c3cc(Br)cs3)noc2C)cc1 | 
 | CCN(CC)c1ccc(NC(=O)c2c[nH]nc2-c2ccccc2)cc1 | Activity (COS-1): < 8%
100% | CCN(CC)c1ccc(NC(=O)c2nn(-c3ccccc3)nc2C)cc1 | 
76% | CCN(c1ccc(NC(=O)c2c(-c3ccccc3)noc2C)cc1N)C(C)C | 
 | CCN(CC)c1ccc(NCc2c[nH]nc2-c2cc(F)cc(F)c2)cc1 | Activity (COS-1): < 8%
